Calls of active or inactive are those of the source. The rule behind the calls is not given here.
What was measured:
[1] = biological target: Human immunodeficiency virus type 1 integrase (Human immunodeficiency virus 1) (UniProt Q7ZJM1); test: Inhibition of HIV-1 integrase expressed in Escherichia coli using [32P]-labeled U5B/U5A DNA as substrate assessed as inhibition of 3'-processing reaction up to 250 uM after 2 hrs by PAGE analysis in presence of Mg2+
Summary of the method: (§1)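 3'-Processing: 32P-labeled U5B/U5A (3 nM) with IN (100 nM) in buffer A (20 mM HEPES pH 7.2, 7.5 mM MgCl2 or MnCl2, 1 mM DTT), increasing inhibitor, 37°C, 2 h; stopped with EDTA solution, phenol–chloroform extracted, ethanol precipitated, resolved on denaturing 20% PAGE, phosphorimager-quantified.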

[2] = biological target: T1, Human immunodeficiency virus type 1 integrase (Human immunodeficiency virus 1, UniProt Q7ZJM1); test: (§2) Inhibition of HIV-1 integrase expressed in Escherichia coli using [32P]-labeled U5B/U5A DNA as substrate assessed as inhibition of 3'-processing reaction after 2 hrs by PAGE analysis in presence of Mg2+; summary of the method: as §1
[3] = biological target: T1, Human immunodeficiency virus type 1 integrase; test: Displacement of [32P]-labeled U5B/U5A DNA from HIV-1 integrase expressed in Escherichia coli in presence of Mn2+
Summary of the method: (§3)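 DRaCALA binding: 32P-labeled U5B/U5A (3 nM) with IN in buffer A (20 mM HEPES pH 7.2, 7.5 mM MgCl2 or MnCl2, 1 mM DTT), compound 0–500 μM, 25°C for 20 min; mixture spotted on nitrocellulose membrane, bound DNA quantified by phosphorimaging.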

[4] = biological target: T1, Human immunodeficiency virus type 1 integrase; test: Inhibition of HIV-1 integrase expressed in Escherichia coli using [32P]-labeled U5B-2/U5A DNA as substrate assessed as inhibition of strand transfer reaction after 2 hrs by PAGE analysis in presence of Mg2+
Summary of the method: (§4)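 Strand transfer: 32P-labeled U5B-2/U5A duplex (10 nM) with IN (100 nM) in buffer A (20 mM HEPES pH 7.2, 7.5 mM MgCl2 or MnCl2, 1 mM DTT), increasing inhibitor, 37°C, 2 h. EDTA-containing stop solution, phenol–chloroform extraction, ethanol precipitation, denaturing 20% PAGE, phosphorimager quantification of reaction efficiency.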

[5] = biological target: T1, Human immunodeficiency virus type 1 integrase; test: Inhibition of HIV-1 integrase expressed in Escherichia coli using [32P]-labeled U5B-2/U5A DNA as substrate assessed as inhibition of strand transfer reaction after 2 hrs by PAGE analysis in presence of Mn2+; summary of the method: as §4
[6] = biological target: T1, Human immunodeficiency virus type 1 integrase; test: Displacement of [32P]-labeled U5B/U5A DNA from HIV-1 integrase expressed in Escherichia coli in presence of Mg2+; summary of the method: as §3
[7] = biological target: T1, Human immunodeficiency virus type 1 integrase; test: Inhibition of HIV-1 GST-tagged integrase-His6-tagged LEDGF complex expressed in Escherichia coli BL21(DE3) using [32P]-labeled U5B/U5A DNA as substrate assessed as inhibition of 3'-processing reaction after 2 hrs by PAGE analysis in presence of Mn2+
Summary of the method: (§5)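 IN/LEDGF complex (IN combined with 50 nM LEDGF) processing 32P-labeled U5B/U5A (3 nM) in buffer A (20 mM HEPES pH 7.2, 7.5 mM MgCl2 or MnCl2, 1 mM DTT) with increasing inhibitor, 37°C, 2 h; products separated by denaturing 20% PAGE and quantified by phosphorimaging.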

[8] = biological target: T1, Human immunodeficiency virus type 1 integrase; test: Inhibition of HIV-1 GST-tagged integrase-His6-tagged LEDGF complex expressed in Escherichia coli BL21(DE3) using [32P]-labeled U5B/U5A DNA as substrate assessed as inhibition of 3'-processing reaction after 2 hrs by PAGE analysis in presence of Mg2+; summary of the method: as §5
[9] = biological target: T1, Human immunodeficiency virus type 1 integrase; test: Inhibition of HIV-1 integrase expressed in Escherichia coli using [32P]-labeled U5B/U5A DNA as substrate assessed as inhibition of 3'-processing reaction after 2 hrs by PAGE analysis in presence of Mn2+; summary of the method: as §1
[10] = biological target: Human immunodeficiency virus type 1 integrase (Human immunodeficiency virus 1) (UniProt Q7ZJM1); test: as §2; summary of the method: as §1
[11] = biological target: Human immunodeficiency virus type 1 integrase (Human immunodeficiency virus 1) (UniProt Q7ZJM1); test: Inhibition of HIV-1 integrase expressed in Escherichia coli using [32P]-labeled U5B/U5A DNA as substrate assessed as inhibition of 3'-processing reaction up to 500 uM after 2 hrs by PAGE analysis in presence of Mg2+
Summary of the method: (§6)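 3'-processing: 32P-labelled U5B/U5A duplex mimicking the HIV-1 U5 LTR end (3 nM) incubated with integrase (100 nM) in 20 mM HEPES pH 7.2, 7.5 mM MgCl2, 1 mM DTT, with increasing inhibitor concentrations, 37°C, 2 h. Stopped with EDTA, phenol-chloroform extracted, ethanol precipitated. Products resolved on denaturing 20% PAGE, phosphorimaged, reaction efficiency quantified.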

[12] = biological target: T1, Human immunodeficiency virus type 1 integrase; test: Non-competitive inhibition of HIV-1 integrase expressed in Escherichia coli using [32P]-labeled U5B/U5A DNA as substrate after 1 hr by double-reciprocal plot analysis in presence of Mn2+
Summary of the method: (§7)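 Kinetics: IN (100 nM) incubated with 32P-labeled U5B/U5A (2.5–12.5 nM) plus inhibitor (0–39 μM or 0–15 μM, depending on compound) in buffer A (20 mM HEPES pH 7.2, 7.5 mM MgCl2 or MnCl2, 1 mM DTT), 1 h, 37°C. Initial 3'-processing rate vs substrate concentration at varied inhibitor levels plotted double-reciprocally; Km and KI calculated from the fitted inhibition model.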

[13] = biological target: T1, Human immunodeficiency virus type 1 integrase; test: Competitive inhibition of HIV-1 integrase expressed in Escherichia coli using [32P]-labeled U5B/U5A DNA as substrate after 1 hr by double-reciprocal plot analysis in presence of Mg2+; summary of the method: as §7
[14] = biological target: Human immunodeficiency virus type 1 integrase (Human immunodeficiency virus 1, UniProt Q7ZJM1, E138K); test: Inhibition of HIV-1 integrase E138K mutant expressed in Escherichia coli using [32P]-labeled U5B/U5A DNA as substrate assessed as inhibition of 3'-processing reaction after 2 hrs by PAGE analysis in presence of Mg2+; summary of the method: as §6
[15] = biological target: Human immunodeficiency virus type 1 integrase (Human immunodeficiency virus 1, UniProt Q7ZJM1, N155H); test: Inhibition of HIV-1 integrase N155H mutant expressed in Escherichia coli using [32P]-labeled U5B/U5A DNA as substrate assessed as inhibition of 3'-processing reaction after 2 hrs by PAGE analysis in presence of Mg2+; summary of the method: as §6
[16] = biological target: Human immunodeficiency virus type 1 integrase (Human immunodeficiency virus 1, UniProt Q7ZJM1, E92Q); test: Inhibition of HIV-1 integrase E92Q mutant expressed in Escherichia coli using [32P]-labeled U5B/U5A DNA as substrate assessed as inhibition of 3'-processing reaction after 2 hrs by PAGE analysis in presence of Mg2+; summary of the method: as §6
[17] = biological target: Human immunodeficiency virus type 1 integrase (Human immunodeficiency virus 1, UniProt Q7ZJM1, G140S); test: Inhibition of HIV-1 integrase G140S mutant expressed in Escherichia coli using [32P]-labeled U5B/U5A DNA as substrate assessed as inhibition of 3'-processing reaction after 2 hrs by PAGE analysis in presence of Mg2+; summary of the method: as §6
[18] = biological target: T1, Human immunodeficiency virus type 1 integrase; test: Non-competitive inhibition of HIV-1 integrase expressed in Escherichia coli using [32P]-labeled U5B/U5A DNA as substrate after 1 hr by double-reciprocal plot analysis in presence of Mg2+; summary of the method: as §7
[19] = biological target: Human immunodeficiency virus type 1 integrase (Human immunodeficiency virus 1) (UniProt Q7ZJM1); test: Ratio of IC50 for HIV-1 integrase-mediated 3'-processing reaction in presence of Mg2+ to IC50 for HIV-1 integrase-mediated strand transfer reaction in presence of Mg2+

Chain of Human immunodeficiency virus type 1 integrase (Human immunodeficiency virus 1) (Q7ZJM1 as listed by the source): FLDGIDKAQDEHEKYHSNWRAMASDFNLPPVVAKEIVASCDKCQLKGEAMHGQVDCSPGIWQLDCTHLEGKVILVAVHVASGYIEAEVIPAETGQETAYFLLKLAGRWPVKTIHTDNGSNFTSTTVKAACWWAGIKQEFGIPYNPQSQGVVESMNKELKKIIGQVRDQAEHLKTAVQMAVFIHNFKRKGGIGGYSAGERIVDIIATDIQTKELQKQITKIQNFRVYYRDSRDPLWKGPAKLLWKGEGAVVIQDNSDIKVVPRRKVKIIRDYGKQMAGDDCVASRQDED
T1 sequence (Q7ZJM1 whole entry): as the sequence (Q7ZJM1 as listed by the source) above
Chain of Human immunodeficiency virus type 1 integrase (Human immunodeficiency virus 1, UniProt Q7ZJM1, E138K) (Q7ZJM1 entry or part of it E138K): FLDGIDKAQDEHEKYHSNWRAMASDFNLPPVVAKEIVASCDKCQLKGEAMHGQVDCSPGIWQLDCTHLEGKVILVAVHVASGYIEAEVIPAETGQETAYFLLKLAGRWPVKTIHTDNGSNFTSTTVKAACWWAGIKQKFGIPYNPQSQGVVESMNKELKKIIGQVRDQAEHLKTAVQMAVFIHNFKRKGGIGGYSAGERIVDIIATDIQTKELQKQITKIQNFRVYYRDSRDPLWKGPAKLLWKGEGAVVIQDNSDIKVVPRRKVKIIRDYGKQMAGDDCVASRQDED
Chain of Human immunodeficiency virus type 1 integrase (Human immunodeficiency virus 1, UniProt Q7ZJM1, G140S) (Q7ZJM1 entry or part of it G140S): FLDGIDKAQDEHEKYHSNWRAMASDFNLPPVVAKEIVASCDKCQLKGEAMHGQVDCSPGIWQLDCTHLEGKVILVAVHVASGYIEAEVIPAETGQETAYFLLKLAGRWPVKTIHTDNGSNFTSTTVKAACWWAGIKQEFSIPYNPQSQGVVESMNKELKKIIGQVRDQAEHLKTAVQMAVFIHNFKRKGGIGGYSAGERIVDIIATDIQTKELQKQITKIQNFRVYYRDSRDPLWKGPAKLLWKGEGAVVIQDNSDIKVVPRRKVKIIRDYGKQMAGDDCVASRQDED
Chain of Human immunodeficiency virus type 1 integrase (Human immunodeficiency virus 1, UniProt Q7ZJM1, E92Q) (Q7ZJM1 entry or part of it E92Q): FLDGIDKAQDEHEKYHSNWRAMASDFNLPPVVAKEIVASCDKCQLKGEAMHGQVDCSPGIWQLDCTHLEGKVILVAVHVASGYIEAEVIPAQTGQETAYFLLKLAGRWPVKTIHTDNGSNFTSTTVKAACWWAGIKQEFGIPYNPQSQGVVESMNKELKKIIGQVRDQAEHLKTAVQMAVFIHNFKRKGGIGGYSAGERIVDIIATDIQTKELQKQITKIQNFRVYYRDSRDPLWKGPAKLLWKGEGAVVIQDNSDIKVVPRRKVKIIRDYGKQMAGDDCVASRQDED
Chain of Human immunodeficiency virus type 1 integrase (Human immunodeficiency virus 1, UniProt Q7ZJM1, N155H) (Q7ZJM1 entry or part of it N155H): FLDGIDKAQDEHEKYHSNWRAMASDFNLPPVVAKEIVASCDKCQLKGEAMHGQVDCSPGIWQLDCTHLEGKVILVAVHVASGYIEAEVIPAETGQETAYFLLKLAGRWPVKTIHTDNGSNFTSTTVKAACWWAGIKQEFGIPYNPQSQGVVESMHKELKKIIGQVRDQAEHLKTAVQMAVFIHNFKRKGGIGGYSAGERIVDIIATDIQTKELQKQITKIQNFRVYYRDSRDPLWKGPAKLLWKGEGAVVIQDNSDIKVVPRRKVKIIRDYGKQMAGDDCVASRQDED

## O=P(O)(O)C(O)(CCCCc1ccccc1)P(=O)(O)O
[1]
  inhibition: inactive

## O=P(O)(O)C(O)(Cc1ccc(Cl)cc1)P(=O)(O)O
[2]
  IC50: 20 µM
[3]
  IC50: > 500 µM
[4]
  IC50: 42 µM
[5]
  IC50: 6 µM
[6]
  IC50: 70 µM
[7]
  IC50: 8 µM
[8]
  IC50: > 250 µM
[9]
  IC50: 5 µM

## O=P(O)(O)C(CNc1ccc(I)cc1)P(=O)(O)O
[10]
  inhibition: inactive

## O=C(O)Cc1ccc(Cl)c(Cl)c1
[11]
  inhibition: inactive

## O=P(O)(O)C(Cc1ccc(Cl)c(Cl)c1)(Cc1ccc(Cl)c(Cl)c1)P(=O)(O)O
[2]
  IC50: 20 µM
[3]
  IC50: > 500 µM
[4]
  IC50: 16 µM
[5]
  IC50: 0.8 µM
[6]
  IC50: 100 µM
[9]
  IC50: 0.8 µM

## O=P(O)(O)C(O)(CCc1ccccc1)P(=O)(O)O
[1]
  inhibition: inactive

## O=P(O)(O)C(O)(Cc1ccccc1)P(=O)(O)O
[1]
  inhibition: inactive

## O=P(O)(O)C(O)(C[n+]1ccccc1)P(=O)(O)O
[1]
  inhibition: inactive

## NC(C[n+]1ccccc1)(P(=O)(O)O)P(=O)(O)O
[1]
  inhibition: inactive

## O=P(O)(O)C(O)(C[n+]1ccc(-c2ccccc2)cc1)P(=O)(O)O
[1]
  inhibition: inactive

## O=P(O)(O)C(CNCCc1ccccc1)P(=O)(O)O
[10]
  inhibition: inactive

## O=P(O)(O)C(O)(C[n+]1cccc(O)c1)P(=O)(O)O
[1]
  inhibition: inactive

## O=P(O)(O)C(O)(Cc1ccc(Cl)c(Cl)c1)P(=O)(O)O
[2]
  IC50: 35 µM
[3]
  IC50: > 500 µM
[12]
  Ki: 4.4 µM
[4]
  IC50: 45 µM
[13]
  Ki: 38 µM
[14]
  IC50: 35 µM
[15]
  IC50: 35 µM
[5]
  IC50: 4 µM
[6]
  IC50: 150 µM
[7]
  IC50: 4.5 µM
[16]
  IC50: 35 µM
[17]
  IC50: 35 µM
[8]
  IC50: > 250 µM
[9]
  IC50: 5 µM

## O=P(O)(O)C(CNc1ccccc1)P(=O)(O)O
[10]
  inhibition: inactive

## O=P(O)(O)Cc1ccc(Cl)c(Cl)c1
[11]
  inhibition: inactive

## CCc1cccc[n+]1CC(O)(P(=O)(O)O)P(=O)(O)O
[1]
  inhibition: inactive

## NC(Cc1ccccc1)(P(=O)(O)O)P(=O)(O)O
[1]
  inhibition: inactive

## O=P(O)(O)C(Cc1ccc(Cl)c(Cl)c1)P(=O)(O)O
[2]
  IC50: 30 µM
[3]
  IC50: > 500 µM
[4]
  IC50: 30 µM
[5]
  IC50: 5 µM
[6]
  IC50: 130 µM
[7]
  IC50: 6 µM
[8]
  IC50: > 250 µM
[9]
  IC50: 5 µM

## NC(Cc1ccc(Cl)c(Cl)c1)(P(=O)(O)O)P(=O)(O)O
[2]
  IC50: 7 µM
[3]
  IC50: > 500 µM
[12]
  Ki: 1 µM
[4]
  IC50: 3 µM
[14]
  IC50: 7 µM
[15]
  IC50: 7 µM
[5]
  IC50: 2 µM
[6]
  IC50: > 256 µM
[18]
  Ki: 2 µM
[7]
  IC50: 2 µM
[16]
  IC50: 7 µM
[17]
  IC50: 7 µM
[8]
  IC50: 7 µM
[9]
  IC50: 2 µM
[19]
  Ratio IC50: 2
